Experimental data taken from ChEMBL document CHEMBL4049388, “Facile and efficient access to Androsten-17-(1',3',4')-pyrazoles and Androst-17β-(1',3',4')-pyrazoles via Vilsmeier reagents, and their antiproliferative activity evaluation in vitro” (Eur J Med Chem, 2017).

What was measured:
[1] = Cytotoxicity against human 293T cells assessed as growth inhibition at 10 uM after 72 hrs by SRB assay relative to control; type: cell-based; conditions: HEK-293T cells, read-out: GI
In short: (§1)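 SRB single-dose screen at 10 μM on 293T, A549, Hela and MCF-7 cells. Results reported as percent inhibitory ratio (mean ± SD).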

A549 [2] = experiment: Cytotoxicity against human A549 cells assessed as growth inhibition at 10 uM after 72 hrs by SRB assay relative to control; type: functional; conditions: A549, 72 h, read-out: GI; in short: as §1
HeLa [3] = experiment: Cytotoxicity against human HeLa cells assessed as growth inhibition at 10 uM after 72 hrs by SRB assay relative to control; type: functional; conditions: read-out: GI; in short: as §1
MCF7 [4] = experiment: Cytotoxicity against human MCF7 cells assessed as growth inhibition at 10 uM after 72 hrs by SRB assay relative to control; type: functional; conditions: MCF7, 72 h, read-out: GI; in short: as §1
HEK-293T = experiment: Cytotoxicity against human 293T cells after 72 hrs by SRB assay; type: cell-based
In short: (§2)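 SRB assay on 293T, A549, Hela and MCF-7 cells, with cisplatin as reference control. IC50 calculated for each compound from triplicate assays.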

A549 [5] = experiment: Cytotoxicity against human A549 cells after 72 hrs by SRB assay; type: functional, cell-based; conditions: A549, 72 h; in short: as §2
HeLa [6] = experiment: Cytotoxicity against human HeLa cells after 72 hrs by SRB assay; type: functional, cell-based; in short: as §2
MCF7 [7] = experiment: Cytotoxicity against human MCF7 cells after 72 hrs by SRB assay; type: functional, cell-based; conditions: MCF7, 72 h; in short: as §2

Row | Structure (SMILES) | inhibition at 72 h, 10 µM [1] [%] | inhibition of growth at 10 µM (A549 [2]) [%] | inhibition of growth at 10 µM (HeLa [3]) [%] | inhibition of growth at 10 µM (MCF7 [4]) [%] | IC50 (HEK-293T) [µM] | IC50 (A549 [5]) [µM] | IC50 (HeLa [6]) [µM] | IC50 (MCF7 [7]) [µM]
1 | C[C@]12CC[C@H](O)C[C@@H]1CC[C@@H]1[C@@H]2CC[C@]2(C)[C@@H](c3nn(-c4ccccc4)cc3CO)CC[C@@H]12 | 18.5 | < 10 | < 10 | 27.8 |  |  |  | 
2 | C[C@]12CC[C@H](O)CC1=CC[C@@H]1[C@@H]2CC[C@]2(C)C(c3nn(-c4ccccc4)cc3CNCc3ccccc3)=CC[C@@H]12 | 50.7 | < 10 | < 10 | 25.4 |  |  |  | 
3 | C[C@]12CC[C@H]3[C@@H](CCC4C[C@@H](O)CC[C@@]43C)[C@@H]1CC[C@@H]2c1nn(-c2ccccc2)cc1CNc1ccccc1 (stereo partly drawn) | 12.5 | < 10 | < 10 | 16.9 |  |  |  | 
4 | CNCc1cn(-c2ccccc2)nc1C1=CC[C@H]2[C@@H]3CC=C4C[C@@H](O)CC[C@]4(C)[C@H]3CC[C@]12C | 91.6 | 82.1 | 90.5 | 81.1 | 2.11 | 3.68 | 3.86 | 6.91
5 | CCCNCc1cn(-c2ccccc2)nc1[C@H]1CC[C@H]2[C@@H]3CCC4C[C@@H](O)CC[C@]4(C)[C@H]3CC[C@]12C (stereo partly drawn) | 91.9 | 91.5 | 90.3 | 88.6 | 0.62 | 6.02 | 1.98 | 4.84
6 | CCCCNCc1cn(-c2ccccc2)nc1[C@H]1CC[C@H]2[C@@H]3CCC4C[C@@H](O)CC[C@]4(C)[C@H]3CC[C@]12C (stereo partly drawn) | < 10 | < 10 | 29.3 | 21.9 |  |  |  | 
7 | COc1ccccc1NCc1cn(-c2ccccc2)nc1C1=CC[C@H]2[C@@H]3CC=C4C[C@@H](O)CC[C@]4(C)[C@H]3CC[C@]12C | < 10 | < 10 | < 10 | 18.1 |  |  |  | 
8 | CCCNCc1cn(-c2ccccc2)nc1C1=CC[C@H]2[C@@H]3CC=C4C[C@@H](O)CC[C@]4(C)[C@H]3CC[C@]12C | 93.7 | 91.2 | 93.5 | 90.7 | 7.25 | 1.57 | 3.61 | 4.29
9 | CCCCNCc1cn(-c2ccccc2)nc1C1=CC[C@H]2[C@@H]3CC=C4C[C@@H](O)CC[C@]4(C)[C@H]3CC[C@]12C | 95.1 | 92.9 | 92.6 | 93.7 | 2.63 | 1.93 | 3.37 | 3.18
10 | C[C@]12CC[C@H]3[C@@H](CCC4C[C@@H](O)CC[C@@]43C)[C@@H]1CC[C@@H]2c1nn(-c2ccccc2)cc1CNCc1ccccc1 (stereo partly drawn) | 60.8 | 56.5 | 48.3 | 44.4 |  |  |  | 
11 | CCNCc1cn(-c2ccccc2)nc1[C@H]1CC[C@H]2[C@@H]3CCC4C[C@@H](O)CC[C@]4(C)[C@H]3CC[C@]12C (stereo partly drawn) | 91.2 | 92.4 | 88.4 | 88.9 | 5.29 | 6.35 | 3.28 | 3.92
12 | CC(C)NCc1cn(-c2ccccc2)nc1[C@H]1CC[C@H]2[C@@H]3CCC4C[C@@H](O)CC[C@]4(C)[C@H]3CC[C@]12C (stereo partly drawn) | 87.4 | 30.6 | 74.1 | 70.8 | 1.03 |  | 1.98 | 7.45
13 | CC(C)NCc1cn(-c2ccccc2)nc1C1=CC[C@H]2[C@@H]3CC=C4C[C@@H](O)CC[C@]4(C)[C@H]3CC[C@]12C | 94.7 | 93.3 | 92.4 | 92.1 | 7.51 | 2.87 | 3.49 | 6.36
14 | CNCc1cn(-c2ccccc2)nc1[C@H]1CC[C@H]2[C@@H]3CCC4C[C@@H](O)CC[C@]4(C)[C@H]3CC[C@]12C (stereo partly drawn) | 79.2 | < 10 | 41.3 | 45.9 |  |  |  | 
